F508del corr: CFTR F508del correction in bronchial cells; 0.36% of 350,000 active; AID 720511; CFBE cells, YFP halide quenching; stimulated with forskolin plus potentiator P3; % fluorescence drop versus neutral controls; activity (quench increase), % at 7.58 µM;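 active = mean added fluorescence quench of at least 8% versus neutral control, with both replicates also reaching 8%; inconclusive = only one of the mean or replicate conditions met; inactive = mean below 8% and not both replicates reaching 8%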;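 note: cells transiently co-express mutant CFTR-F508del with the halide-sensitive YFP; corrector assay measuring rescue of mutant channel to the surface after 24 h compound exposure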
DENV2 CPE: DENV2-induced cell death inhibition; DENV2-infected cells, cytopathic effect rescue, plate reader; CPE inhibition, % at 9.99 µM; 1.7% of 350,000 active; in the data active = CPE inhibition above about 20%, passing the limit was not always enough; inconclusive = no clear call, values can overlap the other calls; tested in BHK-21 cells;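 note: 0% = median of neutral control wells and 100% = median of positive control wells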
PGC1a acetyl inh: modulators of PGC1a acetylation; AID 651687; inhibition, % at 15.6 µM; U2OS PGC1a acetylation, AlphaScreen anti-acetyl-lysine; with virally co-expressed GCN5 acetyltransferase; 0.17% of 350,000 active;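 active = every replicate shows inhibition of at least 40%; inconclusive = mean inhibition at least 40% but some replicate below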;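 note: 0% = neutral control wells and 100% = positive control wells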
XiGFP reactiv: reactivates the inactive X chromosome in mouse fibroblasts | XiGFP mouse fibroblasts, % GFP-positive cells imaging, 3 d; cells co-treated with 5-aza-dC sensitizer; scaled so ellipticine positive control = 100% | AID 743238 | activation, % at 7.58 µM | 0.055% of 360,000 active;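 active = mean normalized replicate activation at least 10% and every replicate at or above 10%; inconclusive = only one of the two criteria met; inactive = mean below 10% and not all replicates reach 10%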;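 note: 0% = median of on-plate neutral control wells and 100% = ellipticine 6 µM median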
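Material: XiGFP fibroblasts, SV40-immortalized. Buffer or medium: DMEM plus 5-aza-dC sensitizer. Compound: single concentration per compound, delivered by pin transfer. Times: 3 days compound exposure. Controls: ellipticine 6 µM.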
Cneo AK release: Cryptococcus neoformans lysis via adenylate kinase release. lysis activity, % at 15 µM. 0.2% of 360,000 active. C. neoformans lysis, adenylate kinase release luminescence, 4 h; normalised: neutral wells 0, clomiphene wells 100;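 active = mean lysis activity across replicates of at least 80%, whatever share of replicates individually reach that level; inactive = mean lysis activity below 80%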
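Test system: log-phase Cryptococcus neoformans yeast cells. Input: 5 × 10^6 yeast cells/mL. Medium: fresh YPD growth medium. Doses: single dose. Incubation: static 4 h at 37 °C with compound, 1 h detection. Measured by: luminescent adenylate kinase detection reagent. Read-out: signal increase indicating cell lysis. Benchmarks: Clomiphene.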
FN deposition inh: fibronectin deposition inhibition | 0.086% of 350,000 active | AID 743247 | inhibition, % at 12.6 µM | AH1F fibroblasts, Alexa488-fibronectin deposition fluorescence, overnight;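 active = mean inhibition across replicates of 30% or more, regardless of how many single replicates reach that level; inconclusive = mean under 30% yet at least half of replicates reach 30%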;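 note: positive control wells lacked labelled fibronectin entirely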
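Schedule: 1 h cell adhesion before compound, then overnight fibronectin incubation; test system: AH1F fibroblast monolayer depositing Alexa488-labelled fibronectin into matrix; quantity: 10000 AH1F cells per well; probe or stimulus: fluorescent fibronectin at 24 nM final; signal: fluorescence, ex 485 nm, em 525 nm; evaluation: percent inhibition as loss of matrix-bound fibronectin fluorescence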
* = called active by the depositor; ? = inconclusive; . = no result shown; ! = repeats disagree. Compounds with a hit are over-represented: about 1.9% of the library has one in this group of screens.

SMILES | F508del corr | DENV2 CPE | PGC1a acetyl inh | XiGFP reactiv | Cneo AK release | FN deposition inh
O=C(NCCCn1cccn1)C1CCC(=O)N(Cc2cccc(C(F)(F)F)c2)C1 (stereo not drawn) | 4 | 3 | . | 0 | 0 | 9
C[C@@H]1CN([C@@H](C)CO)C(=O)c2cc(NC(=O)Nc3ccccc3)ccc2O[C@@H]1CN(C)C(=O)Nc1cccc2ccccc12 | 2 | -3 | 16 | 0 | 108* | .
C[C@H](O)C#Cc1ccc([C@H]2[C@@H](CO)N3CCCCN(C(=O)c4ccc(F)cc4)C[C@@H]23)cc1 | -2 | 33* | -14 | 0 | -3 | .
CC(C)NC(=O)Nc1ccc2c(c1)C(=O)N([C@H](C)CO)C[C@H](C)[C@H](CN(C)C(=O)NC1CCCCC1)OCCCC[C@@H](C)O2 | 1 | 1 | -1 | 0 | -1 | .
CCCNC(=O)C[C@@H]1CC[C@H]2[C@@H](COC[C@@H](O)CN2Cc2cccc(F)c2)O1 | 3 | 0 | 11 | 0 | 6 | 1
O=C(Nc1ccc(Br)cn1)c1cccc2ccccc12 | 14* | -3 | 3 | 1 | 2 | 0
O=C(Cc1cccc(NC(=O)C2CCCN(C(=O)C3CCCC3)C2)c1)Nc1ccc(C(=O)N2CCOCC2)cc1 (stereo not drawn) | 1 | 27* | . | 0 | -1 | -17
CCN(C[C@H]1N[C@@](C)(C(=O)OC)[C@H]2C(=O)N(C)C(=O)[C@@H]12)C(=O)Nc1ccc(F)cc1 | -3 | -10 | . | 0 | 1 | 3
CN1C[C@H]2[C@@H](c3ccccc31)[C@H](CO)N2C(=O)Nc1ccccc1 | -1 | . | 6 | 0 | 0 | .
O=C(NC1CCCCC1)N[C@H]1CC[C@H](CC(=O)N2CCOCC2)O[C@@H]1CO | 1 | . | 2 | 0 | 1 | 17
CCNC(=O)C[C@@H]1CC[C@@H]2[C@H](COC[C@H](O)CN2Cc2ccccc2F)O1 | -5 | -3 | 2 | 0 | -3 | -3
CO[C@H]1CN(C)C(=O)c2cc(NC(=O)C3CCC3)ccc2OC[C@@H](C)N(Cc2ccncc2)C[C@@H]1C | 0 | 52* | -1 | 0 | -2 | -5
C[C@H](NC(=O)[C@@H]1[C@@H](CO)[C@@H]2Cn3c(cccc3=O)[C@H]1N2Cc1cccnc1)c1ccccc1 | 1 | -5 | . | 0 | 1 | .
O=C(C[C@H]1C[C@@H]2c3cc(NC(=O)c4cccnc4)ccc3O[C@@H]2[C@@H](CO)O1)NCc1ccncc1 | -1 | 1 | -10 | 0 | 11 | -2
CNC[C@@H](Cc1ccccc1)NC[C@@H](CC1CCCCC1)NCCCc1ccccc1 | 2 | -1 | -55 | 0 | 3 | 1
COc1ccc(NC(=O)COC(=O)c2c(C)noc2C)c(OC)c1 | . | . | 2 | . | . | .
CCC(=O)N1CC2(C1)CN(C(=O)NC1CCCC1)[C@@H](CO)c1c2c2ccc(OC)cc2n1C | . | . | . | 0 | . | .
Cc1cccc(OCC(=O)NNC(=O)C2CCCCC2C(=O)O)c1 (stereo not drawn) | 0 | 22* | 3 | 0 | 2 | 0
O=C(C[C@H]1CC[C@@H](NC(=O)Nc2ccc3c(c2)OCO3)[C@H](CO)O1)NCc1ccc2c(c1)OCO2 | -2 | -7 | 3 | -1 | 0 | .
C[C@H]1CN([C@@H](C)CO)C(=O)c2cccc(NC(=O)C3CC3)c2O[C@@H]1CN(C)C(=O)Nc1cccc2ccccc12 | -1 | -3 | . | 0 | 0 | .
Cc1cc(O)c2c(-c3ccccc3)cc(=O)oc2c1 | . | . | -30 | . | 1 | -7
C[C@H](CO)N1C[C@H](C)[C@@H](CN(C)S(C)(=O)=O)Oc2ccc(NS(=O)(=O)c3ccccc3)cc2CC1=O | 1 | 70* | 6 | 0 | 14 | .
Cc1ccc(S(=O)(=O)N(C)C[C@@H]2OCCCC[C@H](C)Oc3ccc(NS(C)(=O)=O)cc3C(=O)N([C@H](C)CO)C[C@@H]2C)cc1 | -4 | 57* | -8 | 0 | -1 | -7
C[C@@H]1CN([C@@H](C)CO)C(=O)c2cc(C#Cc3ccncc3)cnc2O[C@H]1CN(C)C(=O)CN(C)C | -3 | -7 | -3 | 0 | 4 | -16
Cc1noc(C)c1NC(=O)N(C)C[C@@H]1Oc2ccc(NC(=O)Nc3cccc4ccccc34)cc2C(=O)N([C@@H](C)CO)C[C@H]1C | -5 | 7 | -7 | 0 | -3 | .
SMILES | F508del corr | DENV2 CPE | PGC1a acetyl inh | XiGFP reactiv | Cneo AK release | FN deposition inh
C[C@@H](NC(=O)C[C@@H]1C=C[C@H](NC(=O)C2CCC2)[C@@H](CO)O1)c1ccccc1 | 1 | 24* | 6 | -1 | 65 | -2
O=S(=O)(Cc1cc(N2CCOCC2)nc(-c2ccccn2)n1)c1ccccc1 | -1 | 33* | 13 | 0 | . | -12
CCN(C(=O)CN1CCN(c2ccccc2O)CC1)c1c(N)n(Cc2ccccc2)c(=O)[nH]c1=O | . | . | 50* | . | . | .
CCOCCCNc1nc2c(c(=O)n(C)c(=O)n2C)n1CCCc1ccccc1 | . | . | 40* | . | -2 | 0
O=C(C1CCCC1)N1CCC(CC2CC(c3cccc(Br)c3)=NO2)(C(=O)NCC2CCCCC2)CC1 (stereo not drawn) | 1 | 53* | -15 | 0 | 3 | 8
O=S(=O)(Nc1cc(Sc2cccc3cccnc23)c(O)c2ccccc12)c1ccccc1 | 26* | -6 | . | 53* | . | 8
CCC(=O)Nc1ccc2c(c1)OC[C@H](C)N(C(=O)CC)C[C@H](C)[C@@H](OC)CN(C)C2=O | -4 | 35* | -8 | 0 | . | 5
CCOc1ccccc1N(CC(=O)Nc1ccc(OC)cc1)S(=O)(=O)c1ccccc1 | 3 | 28* | 0 | 0 | -1 | -7
CCOC(=O)N1C=CC=C[C@@H]2[C@@H](N3C(=O)c4ccccc4C3=O)C(=O)N21 | . | 63* | . | 0 | . | 8
COc1ccc(CN(C)C[C@@H]2Oc3ccc(NS(=O)(=O)c4cccs4)cc3C(=O)N([C@@H](C)CO)C[C@H]2C)cc1 | 1 | 32* | -8 | -1 | 4 | 7
C[C@@H](NC(=O)[C@H]1[C@H](CO)[C@H]2Cn3c(cccc3=O)[C@H]2N1CC1CCCCC1)c1ccccc1 | 2 | 24* | 7 | 0 | . | .

Source: PubChem (Broad Institute)
